This is an account of results in ChEMBL document CHEMBL1137875, “The identification and optimization of 2,4-diketobutyric acids as flap endonuclease 1 inhibitors” (Bioorg Med Chem Lett, 2004).

Each structure is given as a SMILES string.

The target in assay [1] is T1, DNA excision repair protein ERCC-5 (Homo sapiens, UniProt P28715).
T1 sequence (P28715 whole entry): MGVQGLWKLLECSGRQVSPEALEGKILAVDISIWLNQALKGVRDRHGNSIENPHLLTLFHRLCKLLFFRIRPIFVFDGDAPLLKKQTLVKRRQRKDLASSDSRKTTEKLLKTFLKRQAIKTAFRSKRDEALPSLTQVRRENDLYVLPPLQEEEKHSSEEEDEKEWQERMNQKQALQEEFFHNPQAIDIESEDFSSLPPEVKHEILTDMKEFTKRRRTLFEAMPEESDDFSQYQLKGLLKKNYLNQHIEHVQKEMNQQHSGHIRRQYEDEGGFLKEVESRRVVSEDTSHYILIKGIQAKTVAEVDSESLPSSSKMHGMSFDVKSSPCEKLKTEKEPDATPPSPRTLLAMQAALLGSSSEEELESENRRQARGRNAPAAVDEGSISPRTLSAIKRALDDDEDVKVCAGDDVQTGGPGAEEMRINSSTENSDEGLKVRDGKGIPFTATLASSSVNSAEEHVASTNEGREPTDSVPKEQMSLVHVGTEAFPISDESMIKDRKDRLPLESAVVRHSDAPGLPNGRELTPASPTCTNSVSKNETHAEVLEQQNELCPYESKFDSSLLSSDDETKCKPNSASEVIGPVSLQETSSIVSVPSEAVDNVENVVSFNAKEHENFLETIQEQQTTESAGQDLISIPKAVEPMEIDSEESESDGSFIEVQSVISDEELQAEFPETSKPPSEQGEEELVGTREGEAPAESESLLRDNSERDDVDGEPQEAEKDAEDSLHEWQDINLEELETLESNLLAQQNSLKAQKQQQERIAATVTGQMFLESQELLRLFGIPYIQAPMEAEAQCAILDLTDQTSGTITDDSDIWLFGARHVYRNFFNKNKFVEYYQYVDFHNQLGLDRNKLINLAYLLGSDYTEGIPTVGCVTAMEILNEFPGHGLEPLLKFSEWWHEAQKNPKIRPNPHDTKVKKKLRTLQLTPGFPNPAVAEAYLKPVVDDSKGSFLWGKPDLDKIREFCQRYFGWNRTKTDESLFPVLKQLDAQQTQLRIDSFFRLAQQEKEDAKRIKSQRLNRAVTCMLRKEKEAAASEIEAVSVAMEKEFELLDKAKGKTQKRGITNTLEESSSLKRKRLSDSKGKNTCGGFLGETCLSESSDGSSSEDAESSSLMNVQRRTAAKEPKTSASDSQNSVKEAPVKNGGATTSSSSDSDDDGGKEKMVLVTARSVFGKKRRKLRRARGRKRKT
Kind of assay: Concentration required for 50% inhibition of Xeroderma pigmentosum G. In short, it runs like this:
(§1)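 Fluorescence nuclease assay with 5 pmol BVT substrate in buffer at pH 8.0 containing 10 mM MgCl₂, 0.5 mM 2-mercaptoethanol, BSA and circular plasmid. Enzyme was 180 U FEN1 or 50 ng XPG. Reactions ran 90 min at room temperature and were stopped with 0.025% SDS/12.5 mM EDTA. Fluorescence was read at 485 nm excitation/538 nm emission.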

For a further assay, the target named is Flap endonuclease 1 (Homo sapiens, UniProt P39748). In words: Concentration required for 50% inhibition of Flap endonuclease-1. In short, it runs like this:
as §1

Flap endonuclease 1, sequence (P39748 whole entry): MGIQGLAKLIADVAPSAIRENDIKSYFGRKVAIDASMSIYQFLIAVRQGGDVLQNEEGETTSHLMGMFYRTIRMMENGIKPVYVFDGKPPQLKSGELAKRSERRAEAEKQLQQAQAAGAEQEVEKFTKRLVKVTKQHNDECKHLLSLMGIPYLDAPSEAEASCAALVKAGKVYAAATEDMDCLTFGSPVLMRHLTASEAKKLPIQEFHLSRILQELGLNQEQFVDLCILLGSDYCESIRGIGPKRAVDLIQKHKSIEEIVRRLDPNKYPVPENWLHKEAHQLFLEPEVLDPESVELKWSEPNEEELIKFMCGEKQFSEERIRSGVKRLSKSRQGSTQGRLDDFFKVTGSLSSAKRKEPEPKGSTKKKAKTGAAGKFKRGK

Usually IC50 stands for the midpoint of a concentration-inhibition curve. Higher therefore signals a need for much substance. Turning to `O=C(CC(=O)c1nnn[nH]1)c1ccc(Oc2ccccc2)cc1`, the IC50 in assay [1] worked out at 97 µM; at Flap endonuclease 1, 63.2 µM.

Consider `O=C(O)C(=O)CC(=O)c1cc(Cl)ccc1Cl`, for which the IC50 in assay [1] is 7 µM; on Flap endonuclease 1, 1.82 µM.

For the compound `CCOc1ccc(-c2ccc(C(=O)CC(=O)C(=O)O)o2)cc1`, the IC50 in assay [1] is 1.4 µM; against Flap endonuclease 1 it was 11.3 µM.

Turning to `O=C(CC(=O)c1cc(=O)[nH]o1)c1ccc(Oc2ccccc2)cc1`, the IC50 (in assay [1]; against Flap endonuclease 1) was over 100 µM in each case.

With `O=C(O)C(=O)CC(=O)c1ccc(-c2ccc(OC(F)(F)F)cc2)s1`, the IC50 came out at 0.31 µM in assay [1] and 0.44 µM at Flap endonuclease 1.

Take `O=C(O)C(=O)CC(=O)c1ccccc1`: the IC50 in assay [1] amounted to 75.4 µM; at Flap endonuclease 1, 24.9 µM.

On to `O=C(O)C(=O)CC(=O)c1cccc(Oc2ccccc2)c1`, for which the figures for the IC50 (in assay [1]; against Flap endonuclease 1) were 5.44 µM and 7.31 µM, respectively.

Turning to `O=C(O)C(=O)CC(=O)c1cccc(-c2ccccc2)c1`, the IC50 in assay [1] is 3.24 µM; against Flap endonuclease 1, 3.62 µM.

As to `O=C(O)C(=O)CC(=O)c1ccc(-c2ccc(Cl)cc2)cc1Cl`, the IC50 in assay [1] amounted to 1.77 µM; on Flap endonuclease 1, 0.41 µM.

`O=C(O)C(=O)CC(=O)c1ccc(Oc2ccccc2)cc1`: the IC50 in assay [1] stood at 1.87 µM; against Flap endonuclease 1 it was 1.75 µM.

For `COc1ccc(-c2ccc(Cl)c(C(=O)CC(=O)C(=O)O)c2)cc1`, the IC50 was found to be 0.57 µM in assay [1] and 0.19 µM at Flap endonuclease 1.

For `O=C(CC(=O)c1nnn[nH]1)c1ccc(-c2ccccc2)cc1`, the IC50 (in assay [1]; against Flap endonuclease 1) was over 100 µM in each case.

On to `O=C(O)C(=O)CC(=O)c1ccc(-c2ccccc2)cc1`, for which the IC50 in assay [1] worked out at 1.6 µM; at Flap endonuclease 1, 3.5 µM.

For the compound `C=C(CC(=O)c1ccc(Oc2ccccc2)cc1)C(=O)O`, the IC50 (in assay [1]; on Flap endonuclease 1) was over 100 µM in each case.

As for `O=C(O)C(=O)CC(=O)c1ccc(-c2ccccc2)o1`, the figures for the half-inhibitory concentration (IC50) (in assay [1]; on Flap endonuclease 1) were 1.81 µM and 1.66 µM, respectively.

Take `O=C(O)C(=O)CC(=O)c1c(Cl)cccc1Cl`: the IC50 is over 100 µM in assay [1] and 37.9 µM at Flap endonuclease 1.

In the case of `COc1ccc(-c2cccc(C(=O)CC(=O)C(=O)O)c2)cc1`, the IC50 in assay [1] was 1.59 µM; against Flap endonuclease 1, 1.36 µM.

As to `CC(C)(C)c1ccc(-c2ccc(C(=O)CC(=O)C(=O)O)o2)cc1`, the IC50 amounted to 3.13 µM in assay [1] and 13.5 µM at Flap endonuclease 1.

For the compound `O=C(O)C(=O)CC(=O)c1ccc(Cl)cc1Cl`, the IC50 came out at 9.85 µM in assay [1] and 5.53 µM against Flap endonuclease 1.

Regarding `O=C(O)C(=O)CC(=O)c1ccc(Cl)cc1`, the IC50 in assay [1] amounted to 12.7 µM; on Flap endonuclease 1, 19.3 µM.

For the compound `O=C(O)C(=O)CC(=O)c1cccs1`, the IC50 in assay [1] was found to be 38.7 µM; on Flap endonuclease 1 it was 10.1 µM.

With `O=C(O)C(=O)CC(=O)c1ccccc1Cl`, the IC50 was found to be 38.1 µM in assay [1] and 3.51 µM against Flap endonuclease 1.

As to `O=C(c1ccc(Oc2ccccc2)cc1)c1ncc2cccnc2c1O`, the IC50 in assay [1] is over 100 µM; against Flap endonuclease 1 it was 29 µM.

Consider `COc1ccc(Cn2nnnc2C(=O)CC(=O)c2ccc(-c3ccccc3)cc2)cc1`, for which the IC50 in assay [1] was 52.4 µM; against Flap endonuclease 1, 34.3 µM.

With `O=C(O)C(=O)CC(=O)c1ccc(-c2ccc(Cl)cc2)o1`, the IC50 in assay [1] is 0.98 µM; against Flap endonuclease 1, 10.8 µM.

With `O=C(O)C(=O)CC(=O)c1cccc(Cl)c1Cl`, the IC50 was determined as 22.1 µM in assay [1] and 17.7 µM at Flap endonuclease 1.

Consider `O=C(O)C(=O)CC(=O)c1cc(-c2ccccc2)ccc1Cl`, for which the results for the IC50 (in assay [1]; at Flap endonuclease 1) were 1.13 µM and 0.33 µM, respectively.

`O=C(O)C(=O)CC(=O)c1cccc(Cl)c1`: the IC50 in assay [1] is 13.1 µM; against Flap endonuclease 1, 6.96 µM.

On to `O=C(O)C(=O)CC(=O)c1ccc(-c2ccc(Cl)c(F)c2)s1`, for which the values for the IC50 (in assay [1]; at Flap endonuclease 1) were 0.9 µM and 0.57 µM, respectively.

Consider `Cc1ccccc1C(=O)CC(=O)C(=O)O`, for which the IC50 in assay [1] was 54.5 µM; on Flap endonuclease 1, 12.9 µM.

Consider `O=C(O)C(=O)CC(=O)c1ccccc1F`, for which the IC50 in assay [1] turned out to be 78.5 µM; on Flap endonuclease 1, 14.5 µM.

In the case of `O=C(O)C(=O)CC(=O)c1ccco1`, the IC50 turned out to be 41 µM in assay [1] and 64.2 µM against Flap endonuclease 1.

In the case of `O=C(O)C(=O)CC(=O)c1ccc(-c2ccccc2)s1`, the IC50 in assay [1] is 1.85 µM; at Flap endonuclease 1, 7.65 µM.

`O=C(O)C(=O)CC(=O)c1ccc(-c2ccccc2Cl)o1`: the results for the IC50 (in assay [1]; at Flap endonuclease 1) were 1.85 µM and 12.2 µM, respectively.

Take `O=C(O)C(=O)Cc1ncc(-c2ccccc2)s1`: the IC50 in assay [1] stood at 31.7 µM; against Flap endonuclease 1 it was 46.4 µM.
